Laboratory results taken from publication PMC11868578 (Nature Communications, 2025).
Converted amounts (≈) assume the structure as drawn.

Tests used:
[1] = test system: N-YFP IBs (N protein condensates); assay: N-YFP inclusion bodies; type: cell-based, Nicotiana benthamiana
PMMoV = assay: Inactivation activity against PMMoV; type: in vivo; settings: read-out: Inhibition rate (inactivation activity) against PMMoV
PVY = assay: Inactivation activity against PVY; type: in vivo; settings: read-out: Inhibition rate (inactivation activity) against PVY
TSWV = assay: Anti-TSWV assay, half-leaf method on Nicotiana glutinosa; type: in vivo, tomato spotted wilt virus; settings: for Curative effect (%) / Inactive effect (%) (inactivation activity) / Protective effect (%): 500 µg/mL, half-leaf method, N. glutinosa, mean ± SD, n = 3; for EC50: Orthotospovirus tomatomaculae, in Nicotiana glutinosa
Method in brief: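 Half-leaf test on healthy N. glutinosa, leaves pre-dusted with carborundum and virus extract brushed on. Curative: leaves rinsed 30 min after inoculation, then agent put on the right half. Protective: agent put on 12 h before inoculation. Inactivation: agent mixed 1:1 with virus extract on ice for 30 min, then put on the right half; left half got buffer-diluted virus. Plants grown at 25 °C day/23 °C night. Lesions counted after about 2 days. EC50 from 31.25–500 µg/mL.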

N WT (NWT) = molecular target: T1, N WT (NWT) (Tomato spotted wilt virus (TSWV), UniProt P26000 1-258); assay: BLI
T1 sequence: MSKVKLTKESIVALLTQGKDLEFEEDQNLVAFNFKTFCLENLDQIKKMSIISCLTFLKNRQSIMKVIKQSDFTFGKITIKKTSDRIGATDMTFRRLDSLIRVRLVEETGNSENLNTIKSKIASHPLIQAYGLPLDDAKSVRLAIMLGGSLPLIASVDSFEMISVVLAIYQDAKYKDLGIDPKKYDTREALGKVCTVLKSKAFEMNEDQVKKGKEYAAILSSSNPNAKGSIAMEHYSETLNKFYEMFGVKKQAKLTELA

`OCCCCCCO` [1,6-hexanediol] was tested, and the “Effect on N-YFP particle number, leaves treated at 36 h” value ([1]; 36 hpi) was “significant reduction in particle number” and the “Effect on large N-YFP granules, leaves treated at 72 h” value ([1]; 72 hpi) was “difficult to observe a significant decrease in the number of large particles”.

For `CNCC(=O)N[C@@H](CO)C(=O)N[C@H]1[C@H](O)[C@@H](O)[C@H](n2ccc(N)nc2=O)O[C@@H]1C(N)=O` [Ningnanmycin], the inhibition at 500 µg/mL (PMMoV) was 72%, the inhibition at 500 µg/mL (PVY) was 77.6% and the “Curative effect (%)” value (TSWV) was 57.9 ± 1.5%. For the same molecule, the “Inactive effect (%) (inactivation activity)” value (“Inactive effect (%)” below) (TSWV) was 69.3 ± 2.4%, the “Protective effect (%)” value (TSWV) was 61.7 ± 5.2% and the “Inactive effect (%)” value (TSWV; listed as ningnanmycin) was 69.3%. It also gave an EC50 (TSWV) of 149 ± 8.7 µg/mL (≈ 337 µM).

In the case of `NC(=O)c1ncn([C@@H]2O[C@H](CO)[C@@H](O)[C@H]2O)n1` [Ribavirin], the inhibition at 500 µg/mL (PMMoV) is reported as 56.5%, the inhibition at 500 µg/mL (PVY) is reported as 55.3% and the “Curative effect (%)” value (TSWV) is reported as 39.2 ± 3.2%. The “Inactive effect (%)” value (TSWV) was 43.7 ± 7.5%, the “Protective effect (%)” value (TSWV) was 40.4 ± 6.8% and the “Inactive effect (%)” value (TSWV; listed as ribavirin) was 43.7%. It also gave an EC50 (TSWV) of 802 ± 12.6 µg/mL (≈ 3280 µM).

B1: biotinylated RNA (BLI) (ssRNA)
RNA: GAGAGCAAUUGUGUCAGAA
Work on B1 yielded a Kd (N WT (NWT)) of 7.3 nM.
